Screens: PubChem BioAssay, Sanford-Burnham Center for Chemical Genomics
DNMT1 inh: DNMT1 (human) enzyme inhibition. P26358. DNMT1 molecular beacon, Hinp1I cleavage, fluorescence. inhibition (reported as % activation of signal), % at 10 µM. 0.83% of 360,000 active. AID 588458; in the data active = inhibition above about 50%
Scp-1 inhibitor: inhibitors of human Scp-1 phosphatase; Q9GZU7; Recombinant Scp1, phosphopeptide, malachite green phosphate absorbance; inhibition, % at 20 µM; 0.88% of 340,000 active; AID 493091;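 active = inhibition above about 50% at 20 µM, limit read from the data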;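 note: plate controls were DMSO wells with enzyme for no effect and wells lacking enzyme for full effect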
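Test system: SCP-1 phosphatase catalytic domain, residues 76-261 | Compound dosing: One concentration, 20 µM, with 1.0% DMSO | Schedule: 45 min room-temperature reaction, 5 min colour, 30 min stabiliser | Detection: Absorbance at 630 nm | Read-out basis: % inhibition of SCP-1 phosphate liberation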
STEP inh: STEP (human) phosphatase inhibition; AID 588621; P54829; recombinant STEP, OMFP fluorogenic substrate, fluorescence; inhibition, % at 20 µM; 0.25% of 360,000 active;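 active = inhibition at 20 µM, scaled per plate between control wells, above about 37%, limit read from the data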;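 note: 0% = DMSO with enzyme and substrate and 100% = substrate only without enzyme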
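Measure: Control-normalized % inhibition with plate pattern correction | Test system: STEP phosphatase, cell-free reaction | Medium: pH 6.0 Bis-Tris with DTT and Tween 20 | Technique: Fluorescence, 480/540 nm | Times: Reaction 20 min, ambient temperature | Doses: Single compound dose of 20 µM, 1% DMSO final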
SUMO1 PPI mod: modulators of human SUMO1-mediated protein-protein interactions; SUMO1 binding to a labelled peptide, TR-FRET, 1 h; inhibition, % at 20 µM; AID 602429; 0.33% of 360,000 active; in the data active = inhibition above about 37%
LMPTP inh: LMPTP (human) inhibition | P24666 | recombinant LMPTP-A, OMFP fluorogenic substrate, fluorescence intensity | inhibition, % at 20 µM | 0.22% of 360,000 active;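 active = compounds that cut the enzyme signal by at least half of the control window in the single-dose screen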;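 note: plate controls were DMSO wells with enzyme plus substrate for no effect and substrate without enzyme for full effect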
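Assay system: LMPTP-A, protein tyrosine phosphatase of low molecular weight / Medium: pH 6.0 Bis-Tris buffer with DTT and Triton X-100 / Schedule: 50 min enzyme reaction at room temperature, protected from light / Measured by: endpoint fluorescence intensity from OMFP dephosphorylation / Read-out basis: % inhibition relative to no-enzyme and uninhibited control wells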
HKDC1 inhibitor: HKDC1 (human) hexokinase inhibition; 0.16% of 340,000 active; inhibition, % at 20 µM; recombinant HKDC1, G6PDH/diaphorase resazurin coupled fluorescence;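 active = inhibition above about 35% when tested at 20 µM, limit read from the data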;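 note: plate controls were DMSO wells with enzyme for no effect and DMSO wells lacking enzyme for full effect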
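Test system: HK5 enzyme. Quantity: 5 µg/mL HK5 final. Reagent: glucose and ATP substrates. Schedule: 90 min reaction incubation at room temperature, dark. Technique: resazurin-to-resorufin fluorescence via G6PDH and diaphorase coupling, 525/613 nm. Control set: DMSO wells with and without enzyme mix.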
Active calls of the source: *; / = not tested or not shown. In the library only some 1.8% were active in any assay of this set; here they are far more common.

SMILES	DNMT1 inh	Scp-1 inhibitor	STEP inh	SUMO1 PPI mod	LMPTP inh	HKDC1 inhibitor
Cc1noc(C)c1CCC(=O)NC1CCCN(Cc2ccc(Cl)cc2)C1 (stereo not drawn)	4	5	0	0	-1	-3
Cc1ccc(N2C(=S)SC3CS(=O)(=O)CC32)cc1 (stereo not drawn)	-1	-5	1	47*	1	-14
Cc1ccc(-c2nn(-c3ccccc3)cc2C2CC(c3cccs3)=NN2C(=O)CCCC(=O)O)cc1 (stereo not drawn)	-8	89*	29	-11	1	9
O=C(NCc1ccco1)c1ccc(CS(=O)(=O)c2cccc(C(F)(F)F)c2)o1	-1	-11	2	55*	-1	-3
CC(=O)c1cccc(OC(=O)C2=CC=CN3CCS(=O)(=O)N=C23)c1	3	-5	3	-8	-1	-4
Cc1nc(N)nc(N)c1-c1ccc([N+](=O)[O-])cc1	5	2	3	-21	67*	-4
O=C(Nc1ccc(S(=O)(=O)N2CCOCC2)cc1)c1ccc([N+](=O)[O-])cc1Cl	-1	-11	0	-30	1	-1
CN1CCN(NS(=O)(=O)c2cccs2)CC1	2	-8	-2	0	-4	-8
COc1cc(CCN(C(=O)c2cc3ccccc3[nH]2)C(c2ccccn2)c2nc3ccccc3[nH]2)cc(OC)c1 (stereo not drawn)	-11	/	-3	-8	0	/
Nc1ccc(OCCCc2c(N)nc(N)nc2N)cc1	29	-11	3	31	87*	4
Cc1cnc(NC(=O)c2ccc(-c3ccc([N+](=O)[O-])cc3)o2)s1	-8	-5	2	-19	5	-4
Nc1nn(-c2cccc(F)n2)cc1-c1ccccc1	2	-3	-1	47*	1	-5
Cc1c(C(=O)OCc2ccccc2)[nH]c2c1C(=O)CC(c1ccco1)C2 (stereo not drawn)	68*	71*	3	8	79*	0
O=C(Nc1ccc(Nc2ccncc2)cc1)c1ccc(Nc2ccnc3ccc([N+](=O)[O-])cc23)cc1[N+](=O)[O-]	23	-7	2	45*	89*	4
COC(=O)c1ccc2nc(-c3ccc(F)cc3)c(CC3CCCCC3)n2c1	/	/	/	0	3	/
C[C@@H]1CN([C@@H](C)CO)C(=O)c2cc(Br)cnc2O[C@@H]1CN(C)Cc1cncnc1	7	/	-2	2	-2	/
C[C@H](CO)N1C[C@H](C)[C@@H](CN(C)C(=O)Nc2ccc(C(F)(F)F)cc2)Oc2ccc(NC(=O)Nc3ccc(C(F)(F)F)cc3)cc2C1=O	-44	-18	-1	9	4	6
O=C(/C=C/c1cccc(Cl)c1)c1ccc([N+](=O)[O-])o1	26	-6	3	-18	2	61*
O=C(/C=C/c1ccco1)NC(=S)Nc1ccc(C(=O)O)cc1	91*	52*	28	26	0	9
NC(N)=NS(=O)(=O)c1ccc(NC(=S)NC(=O)c2sc3ccccc3c2Cl)cc1	-7	-2	-2	2	6	-3
CNc1ncnc2c1ncn2[C@H]1CN(Cc2ccc(OC)cc2)C[C@@H](CO)O1	2	/	2	-6	1	/
